In brackets after ≈: the same amount, converted by molar mass.
Tests used:
Cytomegalovirus [1] = assay: Antiviral activity against Cytomegalovirus AD-169 in human embryonic lung cells; assay type: functional, organism-based; conditions: Human betaherpesvirus 5, AD-169, lung
In short: (§1)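 HEL cell monolayers infected at 20 PFU per well, adsorbed 2 h at 37 °C. Medium with serial compound dilutions then added. Giemsa stain on day 7 and plaques counted under the microscope. IC50 is the concentration giving 50% inhibition of virus-induced plaque formation. Minimum cytotoxic concentration scored on day 7 as the lowest concentration causing visible change to the confluent cells.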

Cytomegalovirus [2] = assay: Antiviral activity against Cytomegalovirus Davies in human embryonic lung cells; assay type: functional, organism-based; conditions: Human betaherpesvirus 5, Davies; in short: as §1
HEL = assay: Cytotoxicity against human embryonic lung cells; assay type: functional
In short: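 Two HEL cell toxicity read-outs. Cell growth (CC50): growing HEL cells in 96-well plates were given serial compound concentrations for 3 days, then trypsinized and counted with a Coulter counter; CC50 is the concentration cutting cell growth by 50%. Morphology (MCC): on confluent monolayers during the antiviral assay, this is the lowest concentration with microscopically visible toxicity at day 7.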

Row | SMILES | IC50 (Cytomegalovirus [1]) [µg/mL] | IC50 (Cytomegalovirus [2]) [µg/mL] | CC50 (HEL) [µg/mL] | MCC (HEL) [µg/mL]
1 | CO[C@@H]1[C@@H](OC)[C@H](c2ccccc2)O[C@@H]2CO[C@@H](c3ccccc3)O[C@@H]12 | 2 (≈ 5.61 µM) | 2.4 (≈ 6.73 µM) |  | 
2 | CCO[C@@H]1[C@@H](OCC)[C@H](Cc2ccccc2)O[C@@H]2CO[C@@H](c3ccccc3)O[C@@H]12 | 2.6 (≈ 6.52 µM) | 3 (≈ 7.53 µM) | > 50 | > 120
3 | CO[C@@H]1[C@@H](OC)[C@H](Cc2ccccc2)O[C@@H]2CO[C@@H](c3ccccc3)O[C@@H]12 | 20 (≈ 54 µM) | 5 (≈ 13.5 µM) | > 50 | 20
4 | C=CCO[C@@H]1[C@@H](OCC=C)[C@H](Cc2ccccc2)O[C@@H]2CO[C@@H](c3ccccc3)O[C@@H]12 | 1.2 (≈ 2.84 µM) | 1 (≈ 2.37 µM) | > 50 | 20
5 | O[C@@H]1[C@@H](O)[C@H](c2ccccc2)O[C@@H]2CO[C@@H](c3ccc(C(F)(F)F)cc3)O[C@@H]12 | 1.6 (≈ 4.04 µM) | 1.6 (≈ 4.04 µM) | 35 (≈ 88.3 µM) | 400
6 | C#CCO[C@@H]1[C@@H](OCC#C)[C@H](c2ccccc2)O[C@@H]2CO[C@@H](c3ccccc3)O[C@@H]12 | 5 (≈ 12.4 µM) | 3 (≈ 7.42 µM) |  | 40
7 | CO[C@@H]1[C@@H](OC)[C@H](c2ccccc2)O[C@@H]2CO[C@@H](C3CCCCC3)O[C@@H]12 | 3.2 (≈ 8.83 µM) | 3.5 (≈ 9.66 µM) | 28 (≈ 77.2 µM) | 20
8 | O=[N+]([O-])c1ccc([C@@H]2OC[C@H]3O[C@@H](c4ccccc4)[C@H](O)[C@@H](O)[C@@H]3O2)cc1 | 10 (≈ 26.8 µM) | 9.3 (≈ 24.9 µM) | > 50 | 50
9 | CCCCCO[C@@H]1[C@@H](OCCCCC)[C@H](c2ccccc2)O[C@@H]2CO[C@@H](c3ccccc3)O[C@@H]12 | > 3.2 | 2.4 (≈ 5.12 µM) | 182 (≈ 388 µM) | 16
10 | CO[C@@H]1[C@@H](OC)[C@H](c2ccccc2)O[C@@H]2CO[C@@H](c3ccc(Cl)cc3)O[C@@H]12 | 5 (≈ 12.8 µM) | 4 (≈ 10.2 µM) | > 50 | ≥ 100
11 | CO[C@@H]1[C@@H](OC)[C@H](c2ccccc2)O[C@@H]2CO[C@@H](c3cccc(Cl)c3)O[C@@H]12 | 5 (≈ 12.8 µM) | 3.2 (≈ 8.19 µM) |  | ≥ 40
12 | C=CC[C@@H]1O[C@@H]2CO[C@@H](c3ccccc3)O[C@H]2[C@H](OC)[C@H]1OC | > 50 | > 50 |  | 
13 | C#CCO[C@@H]1[C@@H](OCC#C)[C@H](Cc2ccccc2)O[C@@H]2CO[C@@H](c3ccccc3)O[C@@H]12 | 0.5 (≈ 1.19 µM) | 0.5 (≈ 1.19 µM) |  | 40
14 | CO[C@H]1[C@H]2O[C@H](c3ccccc3)OC[C@H]2O[C@@H](c2ccccc2)[C@@H]1OC | > 50 | > 50 |  | > 400
15 | CC(C)CO[C@@H]1[C@@H](OCC(C)C)[C@@H](c2ccccc2)O[C@@H]2CO[C@@H](c3ccccc3)O[C@@H]12 | 2.6 (≈ 5.9 µM) | 3.2 (≈ 7.26 µM) |  | 40
16 | CO[C@@H]1[C@@H](OC)[C@H](c2ccccc2)O[C@@H]2CO[C@@H](c3ccc4ccccc4c3)O[C@@H]12 | 0.47 (≈ 1.16 µM) | 0.8 (≈ 1.97 µM) | > 50 | ≥ 16
17 | CO[C@@H]1[C@@H](OC)[C@H](c2ccccc2)O[C@@H]2CO[C@@H](c3ccc(C(F)(F)F)cc3)O[C@@H]12 | 1.5 (≈ 3.53 µM) | 3.1 (≈ 7.3 µM) | > 50 | ≥ 16
18 | CO[C@@H]1[C@@H](OC)[C@H](c2ccccc2)O[C@@H]2CO[C@@H](c3ccc(-c4ccccc4)cc3)O[C@@H]12 | 0.8 (≈ 1.85 µM) | 0.6 (≈ 1.39 µM) | > 50 | ≥ 16
19 | O[C@@H]1[C@@H](O)[C@H](c2ccccc2)O[C@@H]2CO[C@@H](c3ccc4ccccc4c3)O[C@@H]12 | 1.3 (≈ 3.44 µM) | 1.8 (≈ 4.76 µM) | 21 (≈ 55.5 µM) | ≥ 400
20 | O[C@@H]1[C@@H](O)[C@H](c2ccccc2)O[C@@H]2CO[C@@H](c3ccc(Cl)cc3)O[C@@H]12 | 14 (≈ 38.6 µM) | 10 (≈ 27.6 µM) | > 50 | ≥ 100
21 | CO[C@H]1[C@@H]2O[C@H](c3ccccc3)OC[C@H]2O[C@@H](c2ccccc2)[C@H]1OC | > 50 | > 50 |  | 400

Reference: ChEMBL document CHEMBL1139658, “Synthesis and screening of bicyclic carbohydrate-based compounds: a novel type of antivirals” (Bioorg Med Chem Lett, 2006)
